Peptide text beside a SMILES is read from it. Where only a bound is given, the exact number is not on record here.

For orientation: half-life means how long it takes for the measured level to halve. The term IC50 denotes the midpoint of a concentration-inhibition curve.

Tested on in the first data set: not listed separately
Put plainly: Half life in mouse plasma assessed as remaining peptide antagonistic activity for inhibition of binding of alkaline phosphatase-fused ephrin-A5 to immobilized EphA4 Fc incubated for 3 days by ELISA. The data set is classed as cell-free.
Settings: not given
Put shortly: (§1)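 Peptide was incubated in mouse plasma or rat CSF for various periods. The residual ability to inhibit ephrin-A5–EphA4 interaction was then measured by ELISA, and the half-life of active peptide was derived from the loss of activity over time.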
As to `CC(C)[C@@H]1NC(=O)[C@@H](NC(=O)[C@H](Cc2ccc(O)cc2)NC(=O)CN)CSSC[C@@H](C(N)=O)NC(=O)[C@H](CO)NC(=O)[C@H](Cc2c[nH]c3ccccc23)NC(=O)[C@H](CO)NC(=O)CCNC(=O)[C@H](CCCNC(=N)N)NC(=O)[C@H](Cc2ccc(O)cc2)NC1=O`, the half-life is 6 h. Take `CC(C)[C@@H]1NC(=O)[C@@H](NC(=O)[C@H](Cc2ccc(O)cc2)NC(=O)[C@@H]2CCCN2C(=O)[C@H](C)N)CSSC[C@@H](C(N)=O)NC(=O)[C@H](CO)NC(=O)[C@H](Cc2c[nH]c3ccccc23)NC(=O)[C@H](CO)NC(=O)CCNC(=O)[C@H](CCCNC(=N)N)NC(=O)[C@H](Cc2ccc(O)cc2)NC1=O`: the half-life was below 3 h. Still for that read-out and setting: to `CC(C)[C@@H]1NC(=O)[C@@H](NC(=O)[C@H](Cc2ccc(O)cc2)NC(=O)[C@@H]2CCCN2C(=O)[C@@H](C)N)CSSC[C@@H](C(N)=O)NC(=O)[C@H](CO)NC(=O)[C@H](Cc2c[nH]c3ccccc23)NC(=O)[C@H](CO)NC(=O)CCNC(=O)[C@H](CCCNC(=N)N)NC(=O)[C@H](Cc2ccc(O)cc2)NC1=O` belongs above 72 h; to `CC(=O)N1CCC[C@H]1C(=O)N[C@@H](Cc1ccc(O)cc1)C(=O)N[C@H]1CSSC[C@@H](C(N)=O)NC(=O)[C@H](CO)NC(=O)[C@H](Cc2c[nH]c3ccccc23)NC(=O)[C@H](CO)NC(=O)CCNC(=O)[C@H](CCCNC(=N)N)NC(=O)[C@H](Cc2ccc(O)cc2)NC(=O)[C@H](C(C)C)NC1=O`, above 72 h; to `CNCC(=O)N[C@@H](Cc1ccc(O)cc1)C(=O)N[C@H]1CSSC[C@@H](C(N)=O)NC(=O)[C@H](CO)NC(=O)[C@H](Cc2c[nH]c3ccccc23)NC(=O)[C@H](CO)NC(=O)CCNC(=O)[C@H](CCCNC(=N)N)NC(=O)[C@H](Cc2ccc(O)cc2)NC(=O)[C@H](C(C)C)NC1=O`, above 72 h.

On to `CC(C)[C@@H]1NC(=O)[C@@H](NC(=O)[C@H](Cc2ccc(O)cc2)NC(=O)CCCCCN)CSSC[C@@H](C(N)=O)NC(=O)[C@H](CO)NC(=O)[C@H](Cc2c[nH]c3ccccc23)NC(=O)[C@H](CO)NC(=O)CCNC(=O)[C@H](CCCNC(=N)N)NC(=O)[C@H](Cc2ccc(O)cc2)NC1=O`, for which the half-life was above 72 h. Take `CC(C)[C@@H]1NC(=O)[C@@H](NC(=O)[C@H](Cc2ccc(O)cc2)NC(=O)CCCN)CSSC[C@@H](C(N)=O)NC(=O)[C@H](CO)NC(=O)[C@H](Cc2c[nH]c3ccccc23)NC(=O)[C@H](CO)NC(=O)CCNC(=O)[C@H](CCCNC(=N)N)NC(=O)[C@H](Cc2ccc(O)cc2)NC1=O`: the half-life is above 72 h.

For the compound `CC(C)[C@@H]1NC(=O)[C@@H](NC(=O)[C@H](Cc2ccc(O)cc2)NC(=O)[C@@H]2CCCN2C(=O)CCN)CSSC[C@@H](C(N)=O)NC(=O)[C@H](CCC(=O)O)NC(=O)[C@H](Cc2c[nH]c3ccccc23)NC(=O)[C@H](CCC(=O)O)NC(=O)CCNC(=O)[C@H](CCCNC(=N)N)NC(=O)[C@H](Cc2ccc(O)cc2)NC1=O`, the half-life is above 72 h.

Take `CC(C)[C@@H]1NC(=O)[C@@H](NC(=O)[C@H](Cc2ccc(O)cc2)NC(=O)CCCCN)CSSC[C@@H](C(N)=O)NC(=O)[C@H](CO)NC(=O)[C@H](Cc2c[nH]c3ccccc23)NC(=O)[C@H](CO)NC(=O)CCNC(=O)[C@H](CCCNC(=N)N)NC(=O)[C@H](Cc2ccc(O)cc2)NC1=O`: the half-life is above 72 h. For the compound `CC(=O)N[C@@H](C)C(=O)N1CCC[C@H]1C(=O)N[C@@H](Cc1ccc(O)cc1)C(=O)N[C@H]1CSSC[C@@H](C(N)=O)NC(=O)[C@H](CO)NC(=O)[C@H](Cc2c[nH]c3ccccc23)NC(=O)[C@H](CO)NC(=O)CCNC(=O)[C@H](CCCNC(=N)N)NC(=O)[C@H](Cc2ccc(O)cc2)NC(=O)[C@H](C(C)C)NC1=O`, the half-life is 72 h.

For the compound `CC(C)[C@@H]1NC(=O)[C@@H](NC(=O)[C@H](Cc2ccc(O)cc2)NC(=O)CCN)CSSC[C@@H](C(N)=O)NC(=O)[C@H](CO)NC(=O)[C@H](Cc2c[nH]c3ccccc23)NC(=O)[C@H](CO)NC(=O)CCNC(=O)[C@H](CCCNC(=N)N)NC(=O)[C@H](Cc2ccc(O)cc2)NC1=O`, the half-life was 30 h. In the case of `CC(C)[C@@H]1NC(=O)[C@@H](NC(=O)[C@H](Cc2ccc(O)cc2)NC(=O)[C@@H]2CCCN2)CSSC[C@@H](C(N)=O)NC(=O)[C@H](CO)NC(=O)[C@H](Cc2c[nH]c3ccccc23)NC(=O)[C@H](CO)NC(=O)CCNC(=O)[C@H](CCCNC(=N)N)NC(=O)[C@H](Cc2ccc(O)cc2)NC1=O`, the half-life is 15 h.

The next data set deals with Ephrin type-A receptor 4 (Homo sapiens, UniProt P54764). Put plainly: Antagonist activity against human EphA4 receptor assessed as inhibition of binding of alkaline phosphatase-fused ephrin-A5 to immobilized EphA4 Fc by ELISA.
Ephrin type-A receptor 4, sequence (P54764 whole entry, the tested form may be a part): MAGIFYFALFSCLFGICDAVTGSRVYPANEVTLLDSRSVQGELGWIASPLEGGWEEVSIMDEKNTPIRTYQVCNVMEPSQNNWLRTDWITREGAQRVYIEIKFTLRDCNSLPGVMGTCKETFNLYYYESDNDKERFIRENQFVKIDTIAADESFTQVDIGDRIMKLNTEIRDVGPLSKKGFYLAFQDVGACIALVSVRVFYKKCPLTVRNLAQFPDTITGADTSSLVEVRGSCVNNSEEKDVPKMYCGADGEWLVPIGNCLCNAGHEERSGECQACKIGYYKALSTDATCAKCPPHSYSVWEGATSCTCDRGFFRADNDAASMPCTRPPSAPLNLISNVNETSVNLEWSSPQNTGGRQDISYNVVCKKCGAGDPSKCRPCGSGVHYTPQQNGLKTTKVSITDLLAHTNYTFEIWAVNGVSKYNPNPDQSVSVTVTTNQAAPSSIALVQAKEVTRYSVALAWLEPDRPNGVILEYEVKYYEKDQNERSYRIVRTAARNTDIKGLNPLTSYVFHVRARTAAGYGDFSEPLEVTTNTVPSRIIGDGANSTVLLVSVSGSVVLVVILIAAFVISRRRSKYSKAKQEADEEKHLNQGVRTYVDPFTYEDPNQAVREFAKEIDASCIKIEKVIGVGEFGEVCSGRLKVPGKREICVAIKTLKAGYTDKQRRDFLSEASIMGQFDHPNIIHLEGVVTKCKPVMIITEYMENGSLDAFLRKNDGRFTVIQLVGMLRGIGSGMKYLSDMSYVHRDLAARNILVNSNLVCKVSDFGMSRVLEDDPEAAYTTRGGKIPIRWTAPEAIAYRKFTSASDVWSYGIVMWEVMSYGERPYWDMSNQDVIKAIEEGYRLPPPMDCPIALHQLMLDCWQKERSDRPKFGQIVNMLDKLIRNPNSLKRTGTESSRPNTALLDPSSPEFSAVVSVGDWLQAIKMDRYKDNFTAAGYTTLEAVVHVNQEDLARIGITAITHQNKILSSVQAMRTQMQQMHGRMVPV
Settings: not given
In general terms: In an ELISA, binding on a coated surface is turned into a signal by an enzyme label.
For `CC(C)[C@@H]1NC(=O)[C@@H](NC(=O)[C@H](Cc2ccc(O)cc2)NC(=O)[C@@H]2CCCN2C(=O)CCN)CSSC[C@@H](C(N)=O)NC(=O)[C@H](Cc2c[nH]c3ccccc23)NC(=O)[C@H](CCC(=O)O)NC(=O)[C@H](CCC(=O)O)NC(=O)CCNC(=O)[C@H](CCCNC(=N)N)NC(=O)[C@H](Cc2ccc(O)cc2)NC1=O` (HELM PEPTIDE1{[bAla].P.Y.C.V.Y.R.[bAla].E.E.W.C.[am]}$PEPTIDE1,PEPTIDE1,4:R3-12:R3$$$V2.0), the IC50 was above 10 µM.

The next data set concerns HT-22. Put plainly: Cytotoxicity against mouse HT22 cells at 15 to 30 uM after 24 hrs by MTT assay. In kind it is cell-based. The note with it: ht-22, 24 h. In short, it runs like this:
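HT22 neuronal cells were grown 24 h with 15 or 30 μM peptide, alongside controls receiving the matching DMSO concentration. Cell number was quantified by MTT, with averages ± SE from 5 measurements.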
On the technique in general: Tetrazolium assays rely on reduction of a dye to a coloured formazan, in cell work by metabolically active cells.
For the compound `CC(C)[C@@H]1NC(=O)[C@@H](NC(=O)[C@H](Cc2ccc(O)cc2)NC(=O)[C@@H]2CCCN2C(=O)CCN)CSSC[C@@H](C(N)=O)NC(=O)[C@H](CCC(=O)O)NC(=O)[C@H](Cc2c[nH]c3ccccc23)NC(=O)[C@H](CCC(=O)O)NC(=O)CCNC(=O)[C@H](CCCNC(=N)N)NC(=O)[C@H](Cc2ccc(O)cc2)NC1=O`, the Activity entry is “Non-Toxic”.

Tested on in another data set: not listed separately
Put plainly: Stability in Sprague-Dawley rat CSF assessed as remaining peptide antagonistic activity for inhibition of binding of alkaline phosphatase-fused ephrin-A5 to immobilized EphA4 Fc incubated for 3 days by ELISA. In kind it is tissue-based, Cerebrospinal fluid. Conditions: in vitro, 72 h. Put shortly:
as §1
Take `CC(C)[C@@H]1NC(=O)[C@@H](NC(=O)[C@H](Cc2ccc(O)cc2)NC(=O)[C@@H]2CCCN2C(=O)[C@@H](C)N)CSSC[C@@H](C(N)=O)NC(=O)[C@H](CO)NC(=O)[C@H](Cc2c[nH]c3ccccc23)NC(=O)[C@H](CO)NC(=O)CCNC(=O)[C@H](CCCNC(=N)N)NC(=O)[C@H](Cc2ccc(O)cc2)NC1=O`: the Stability entry is “Stable”.

The values are drawn from ChEMBL document CHEMBL4431394, “Modifications of a Nanomolar Cyclic Peptide Antagonist for the EphA4 Receptor To Achieve High Plasma Stability” (ACS Med Chem Lett, 2016).
